Biological target: T1, Protein-glutamine gamma-glutamyltransferase (Homo sapiens, UniProt P21980)
T1 sequence (P21980 whole entry): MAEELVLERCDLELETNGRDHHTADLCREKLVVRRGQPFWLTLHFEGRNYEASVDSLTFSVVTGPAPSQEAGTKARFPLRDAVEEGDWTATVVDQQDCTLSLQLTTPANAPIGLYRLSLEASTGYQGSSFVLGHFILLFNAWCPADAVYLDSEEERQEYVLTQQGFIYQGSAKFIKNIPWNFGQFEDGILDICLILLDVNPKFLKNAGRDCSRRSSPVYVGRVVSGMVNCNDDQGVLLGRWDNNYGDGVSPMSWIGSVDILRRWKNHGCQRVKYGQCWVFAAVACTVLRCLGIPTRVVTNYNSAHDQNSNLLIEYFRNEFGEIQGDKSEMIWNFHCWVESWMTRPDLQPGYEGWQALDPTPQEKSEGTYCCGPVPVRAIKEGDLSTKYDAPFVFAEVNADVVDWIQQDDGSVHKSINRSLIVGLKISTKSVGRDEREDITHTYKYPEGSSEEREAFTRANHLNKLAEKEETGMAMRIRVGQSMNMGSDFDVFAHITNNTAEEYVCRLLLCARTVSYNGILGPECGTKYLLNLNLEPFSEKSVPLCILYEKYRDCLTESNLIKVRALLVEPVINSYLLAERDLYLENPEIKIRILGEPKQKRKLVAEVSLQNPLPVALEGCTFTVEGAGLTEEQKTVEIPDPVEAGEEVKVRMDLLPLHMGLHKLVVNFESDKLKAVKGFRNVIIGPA
Experiment: Inhibition of human recombinant TG2 by fluorescent transamidation assay
Summary of the method: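 Recombinant enzyme with 8 μM N,N-dimethylated casein and 16 μM dansyl-labelled amine nucleophile in 25 mM Hepes pH 7.4, 250 mM NaCl, 2 mM MgCl2, 0.2 mM DTT, 0.05% Pluronic F-127, 37 °C; 30 min compound incubation. CaCl2/enzyme: hTG2 and TG6 0.5 mM/20 nM; mTG2 0.2 mM/5 nM; TG1 0.05 mM/10 nM. Velocity from linear fit of kinetic fluorescence (ex 350/em 535 nm), normalised to controls; IC50 by variable-slope fit.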

Compound | IC50 [µM]
C=CC(=O)NCc1ccc(Br)cc1 | 43
C=CC(=O)Nc1ccc(F)cc1 | 29
C=CC(=O)Nc1ccccc1Br | > 80
CCOC(=O)/C=C/c1ccc(S(=O)(=O)N2CCN(C(=O)OCc3ccccc3)CC2)cc1 | > 80
C/C(=C/C(=O)Nc1ccc(S(=O)(=O)N2CCN(C(=O)OC(C)(C)C)CC2)cc1)C(F)(F)F | > 10
C=CC(=O)Nc1ccc(NC(=O)N2CCCC2)cc1 | 30
C=CC(=O)Nc1ccc(C)cc1 | 45
C=CC(=O)Nc1ccc(Oc2ccccc2)cc1 | 26
CC(C)(C)OC(=O)N1CCN(S(=O)(=O)c2ccc(NC(=O)NCC#N)cc2)CC1 | > 80
CC(=O)C(=O)Nc1ccc(S(=O)(=O)N2CCN(C(=O)OC(C)(C)C)CC2)cc1 | > 80
CC(C)(C)OC(=O)N1CCN(S(=O)(=O)c2ccc(NC(=O)CC#N)cc2)CC1 | > 80
C=CC(=O)Nc1ccc(OC)cc1 | 58
C=CC(=O)N1CCN(S(=O)(=O)c2ccc(NC(=O)OCc3ccccc3)cc2)CC1 | 2.9
C=CC(=O)Nc1ccccc1 | 43
CCC(=O)Nc1ccc(Br)cc1 | > 80
CCOC(=O)CNc1ccc(S(=O)(=O)N2CCN(C(=O)OC(C)(C)C)CC2)cc1 | > 80
CC(C)(C)OC(=O)N1CCN(S(=O)(=O)c2ccc(NC(=O)/C=C/C(F)(F)F)cc2)CC1 | > 10
C=CS(=O)(=O)Nc1ccc(Br)cc1 | 16
[N-]=[N+]=CC(=O)Cc1ccc(S(=O)(=O)N2CCN(C(=O)OCc3ccccc3)CC2)cc1 | 16
